Data from article PMC9291915 (British Journal of Clinical Pharmacology, 2021).

How the values were obtained:
CYP3A4 = CYP3A4 (Homo sapiens, UniProt P08684); assay: Cytochrome P450 inhibition; format: in vitro ADME
Summary of the method: (§1)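 Human liver microsomes (0.25 mg/mL final) were pre-incubated with the test compound at six concentrations (40 to 10 000, in water) for 30 min without or with NADPH, or with 0 min pre-incubation. Probe substrate and NADPH (1 mM) were then added (final DMSO 0.05%) and incubated 5 min at 37 °C. Isoform-specific time-dependent inhibitors served as positive controls. IC50 per condition was derived from the decrease in metabolite formation versus vehicle control.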

[1] = cited from earlier work
CYP2C8 = target: T1, CYP2C8 (Homo sapiens, UniProt P10632); assay: Cytochrome P450 inhibition; format: in vitro ADME; conditions: substrate paclitaxel; any pre-incubation condition
T1 sequence (P10632 1-490): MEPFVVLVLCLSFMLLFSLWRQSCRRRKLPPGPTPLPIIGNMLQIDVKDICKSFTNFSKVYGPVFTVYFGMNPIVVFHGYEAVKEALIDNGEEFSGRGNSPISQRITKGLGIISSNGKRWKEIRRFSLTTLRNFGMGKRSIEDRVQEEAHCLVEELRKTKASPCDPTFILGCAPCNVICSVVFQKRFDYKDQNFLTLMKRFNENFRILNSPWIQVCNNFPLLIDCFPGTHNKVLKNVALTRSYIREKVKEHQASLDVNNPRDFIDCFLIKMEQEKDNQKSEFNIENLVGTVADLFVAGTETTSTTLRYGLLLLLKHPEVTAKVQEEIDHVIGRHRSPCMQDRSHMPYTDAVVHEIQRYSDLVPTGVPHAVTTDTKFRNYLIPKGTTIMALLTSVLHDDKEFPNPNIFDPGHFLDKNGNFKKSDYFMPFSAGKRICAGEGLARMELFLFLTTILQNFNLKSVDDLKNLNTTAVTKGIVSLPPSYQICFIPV
Summary of the method: as §1

[2] = Clinical pharmacokinetics of treosulfan in plasma and urine; format: in vivo, human; conditions: for AUC / half-life: human, plasma, intravenous; for AUC: 14 g/m^2, AUC; for half-life: 14 g/m^2, apparent half‐life, median
CYP2C9 = CYP2C9 (Homo sapiens, UniProt P11712); assay: Cytochrome P450 inhibition; format: in vitro ADME; conditions: substrate diclofenac; any pre-incubation condition
Summary of the method: as §1

CYP2B6 = target: T2, CYP2B6 (Homo sapiens, UniProt P20813); assay: Cytochrome P450 inhibition; format: in vitro ADME; conditions: substrate bupropion; any pre-incubation condition
T2 sequence (P20813 1-491): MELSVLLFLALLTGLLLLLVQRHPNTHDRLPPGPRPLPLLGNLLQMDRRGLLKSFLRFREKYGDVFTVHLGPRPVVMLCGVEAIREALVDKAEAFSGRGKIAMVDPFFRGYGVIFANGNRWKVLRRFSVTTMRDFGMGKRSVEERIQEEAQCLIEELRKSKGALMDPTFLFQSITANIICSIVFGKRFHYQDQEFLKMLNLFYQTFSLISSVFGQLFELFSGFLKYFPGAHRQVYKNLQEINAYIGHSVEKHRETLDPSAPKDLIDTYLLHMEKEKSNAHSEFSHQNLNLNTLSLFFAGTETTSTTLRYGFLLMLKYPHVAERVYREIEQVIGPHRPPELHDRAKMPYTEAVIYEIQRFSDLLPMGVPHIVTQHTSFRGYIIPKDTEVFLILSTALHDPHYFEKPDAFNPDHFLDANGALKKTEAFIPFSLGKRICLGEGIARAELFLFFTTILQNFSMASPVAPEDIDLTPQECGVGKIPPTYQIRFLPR
Summary of the method: as §1

CYP1A2 = target: T3, CYP1A2 (Homo sapiens, UniProt P05177); assay: Cytochrome P450 inhibition; format: in vitro ADME; conditions: substrate phenacetin; any pre-incubation condition
T3 sequence (P05177 1-516): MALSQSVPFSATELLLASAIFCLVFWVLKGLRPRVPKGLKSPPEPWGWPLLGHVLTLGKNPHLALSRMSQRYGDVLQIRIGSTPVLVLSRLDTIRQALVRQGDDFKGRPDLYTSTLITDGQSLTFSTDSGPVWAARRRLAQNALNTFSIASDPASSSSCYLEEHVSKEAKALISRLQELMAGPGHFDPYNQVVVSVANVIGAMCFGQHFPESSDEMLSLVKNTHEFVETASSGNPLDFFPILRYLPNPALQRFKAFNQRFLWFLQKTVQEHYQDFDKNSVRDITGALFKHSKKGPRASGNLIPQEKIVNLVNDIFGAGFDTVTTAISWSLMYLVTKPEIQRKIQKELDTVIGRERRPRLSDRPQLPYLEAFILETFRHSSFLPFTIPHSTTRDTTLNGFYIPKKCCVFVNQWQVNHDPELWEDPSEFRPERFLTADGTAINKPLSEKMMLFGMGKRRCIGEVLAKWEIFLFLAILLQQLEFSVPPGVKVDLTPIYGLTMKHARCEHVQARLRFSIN
Summary of the method: as §1

[3] = cited from earlier work; remark: listed apart in the source
CYP2C19 = CYP2C19 (Homo sapiens, UniProt P33261); assay: Cytochrome P450 inhibition; format: in vitro ADME
Summary of the method: as §1

[4] = cited from earlier work; remark: listed apart in the source
CYP2D6 = CYP2D6 (Homo sapiens, UniProt P10635); assay: Cytochrome P450 inhibition; format: in vitro ADME; conditions: substrate dextromethorphan; any pre-incubation condition
Summary of the method: as §1

P-gp = P-gp (Homo sapiens, UniProt P08183); format: in vitro ADME
Summary of the method: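 Bidirectional transport of loperamide was measured in a cell test system without and with a concentration range of the test compound; cyclosporin A was the control inhibitor. Papp = (dQ/dt)/(A×C0). Per replicate, A→B Papp was subtracted from B→A Papp to give net secretory flux. This was expressed as % of mean vehicle-control activity and fitted for IC50. Ki = IC50/(1+[S]×fu/Km), using loperamide Km 36.2.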

Sequence of CYP3A4 (P08684 whole entry, canonical isoform): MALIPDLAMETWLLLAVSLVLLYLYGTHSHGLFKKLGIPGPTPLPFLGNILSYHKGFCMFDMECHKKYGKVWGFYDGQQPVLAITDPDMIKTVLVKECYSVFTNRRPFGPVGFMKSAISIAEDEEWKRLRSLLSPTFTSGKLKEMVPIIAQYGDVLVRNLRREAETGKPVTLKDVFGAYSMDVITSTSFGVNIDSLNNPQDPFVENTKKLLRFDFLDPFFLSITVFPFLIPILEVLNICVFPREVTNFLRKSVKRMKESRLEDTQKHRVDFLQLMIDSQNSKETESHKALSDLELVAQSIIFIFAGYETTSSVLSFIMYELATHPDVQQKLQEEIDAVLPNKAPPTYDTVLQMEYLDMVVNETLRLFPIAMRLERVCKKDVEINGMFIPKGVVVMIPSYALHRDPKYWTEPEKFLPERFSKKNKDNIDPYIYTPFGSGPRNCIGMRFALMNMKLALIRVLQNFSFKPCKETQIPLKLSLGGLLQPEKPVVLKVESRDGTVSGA
Sequence of P-gp (P08183 whole entry): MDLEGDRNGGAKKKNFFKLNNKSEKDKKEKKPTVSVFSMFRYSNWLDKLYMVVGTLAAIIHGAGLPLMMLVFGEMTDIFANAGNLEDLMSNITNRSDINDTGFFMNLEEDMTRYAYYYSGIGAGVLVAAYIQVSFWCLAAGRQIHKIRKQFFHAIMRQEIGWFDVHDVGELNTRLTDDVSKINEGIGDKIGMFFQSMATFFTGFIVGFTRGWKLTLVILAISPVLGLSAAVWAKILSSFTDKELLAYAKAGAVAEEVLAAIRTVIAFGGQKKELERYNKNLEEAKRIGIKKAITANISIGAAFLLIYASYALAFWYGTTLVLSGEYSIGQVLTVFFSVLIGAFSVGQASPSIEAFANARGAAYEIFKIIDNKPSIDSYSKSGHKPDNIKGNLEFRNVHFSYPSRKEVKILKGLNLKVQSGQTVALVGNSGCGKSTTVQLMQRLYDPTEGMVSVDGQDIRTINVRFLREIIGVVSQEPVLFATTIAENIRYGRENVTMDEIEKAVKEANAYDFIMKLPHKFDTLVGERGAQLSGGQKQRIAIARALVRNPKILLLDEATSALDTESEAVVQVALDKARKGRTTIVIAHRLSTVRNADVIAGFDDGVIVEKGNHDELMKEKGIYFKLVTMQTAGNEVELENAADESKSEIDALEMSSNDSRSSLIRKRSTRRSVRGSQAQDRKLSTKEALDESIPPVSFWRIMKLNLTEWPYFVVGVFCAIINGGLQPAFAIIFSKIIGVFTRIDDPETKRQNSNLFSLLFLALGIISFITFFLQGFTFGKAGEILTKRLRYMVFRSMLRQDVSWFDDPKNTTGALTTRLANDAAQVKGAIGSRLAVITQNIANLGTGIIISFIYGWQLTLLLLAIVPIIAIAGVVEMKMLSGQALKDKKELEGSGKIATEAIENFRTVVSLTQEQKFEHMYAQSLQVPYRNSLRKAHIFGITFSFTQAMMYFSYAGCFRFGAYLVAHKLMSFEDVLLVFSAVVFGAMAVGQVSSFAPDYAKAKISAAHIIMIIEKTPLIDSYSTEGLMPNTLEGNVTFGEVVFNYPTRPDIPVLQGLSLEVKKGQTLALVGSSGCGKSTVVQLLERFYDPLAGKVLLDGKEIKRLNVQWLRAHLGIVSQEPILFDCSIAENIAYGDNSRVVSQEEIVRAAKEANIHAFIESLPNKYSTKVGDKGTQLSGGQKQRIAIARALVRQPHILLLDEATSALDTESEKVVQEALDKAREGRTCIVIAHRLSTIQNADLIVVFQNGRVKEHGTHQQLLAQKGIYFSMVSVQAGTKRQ
Sequence of CYP2C19 (P33261 whole entry): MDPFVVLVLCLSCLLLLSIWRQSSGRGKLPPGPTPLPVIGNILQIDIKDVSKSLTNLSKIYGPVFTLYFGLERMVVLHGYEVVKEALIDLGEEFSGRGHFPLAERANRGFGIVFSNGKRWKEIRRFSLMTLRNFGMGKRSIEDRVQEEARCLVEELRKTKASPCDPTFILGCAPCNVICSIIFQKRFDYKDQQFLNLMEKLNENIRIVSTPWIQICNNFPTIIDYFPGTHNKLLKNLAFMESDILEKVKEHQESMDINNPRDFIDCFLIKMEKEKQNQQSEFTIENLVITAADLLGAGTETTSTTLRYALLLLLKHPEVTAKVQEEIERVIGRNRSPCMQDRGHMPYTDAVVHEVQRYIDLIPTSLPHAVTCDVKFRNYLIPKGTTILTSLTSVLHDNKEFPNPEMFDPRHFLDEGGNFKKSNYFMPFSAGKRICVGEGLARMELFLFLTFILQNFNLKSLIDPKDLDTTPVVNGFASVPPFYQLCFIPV
Sequence of CYP2D6 (P10635 whole entry): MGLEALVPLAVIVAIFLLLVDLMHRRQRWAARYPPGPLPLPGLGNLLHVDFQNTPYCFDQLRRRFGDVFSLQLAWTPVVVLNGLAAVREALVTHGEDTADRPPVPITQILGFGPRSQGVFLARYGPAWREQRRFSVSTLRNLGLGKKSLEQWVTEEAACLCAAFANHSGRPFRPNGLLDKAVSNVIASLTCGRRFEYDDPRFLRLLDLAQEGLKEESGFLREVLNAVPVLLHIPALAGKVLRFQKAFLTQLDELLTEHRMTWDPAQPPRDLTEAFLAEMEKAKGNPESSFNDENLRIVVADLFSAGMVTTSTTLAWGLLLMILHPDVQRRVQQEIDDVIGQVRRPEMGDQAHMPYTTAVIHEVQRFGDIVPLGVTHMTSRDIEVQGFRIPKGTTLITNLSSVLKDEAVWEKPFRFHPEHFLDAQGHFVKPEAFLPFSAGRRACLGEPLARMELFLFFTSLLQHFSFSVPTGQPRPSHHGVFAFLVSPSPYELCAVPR
Sequence of CYP2C9 (P11712 whole entry): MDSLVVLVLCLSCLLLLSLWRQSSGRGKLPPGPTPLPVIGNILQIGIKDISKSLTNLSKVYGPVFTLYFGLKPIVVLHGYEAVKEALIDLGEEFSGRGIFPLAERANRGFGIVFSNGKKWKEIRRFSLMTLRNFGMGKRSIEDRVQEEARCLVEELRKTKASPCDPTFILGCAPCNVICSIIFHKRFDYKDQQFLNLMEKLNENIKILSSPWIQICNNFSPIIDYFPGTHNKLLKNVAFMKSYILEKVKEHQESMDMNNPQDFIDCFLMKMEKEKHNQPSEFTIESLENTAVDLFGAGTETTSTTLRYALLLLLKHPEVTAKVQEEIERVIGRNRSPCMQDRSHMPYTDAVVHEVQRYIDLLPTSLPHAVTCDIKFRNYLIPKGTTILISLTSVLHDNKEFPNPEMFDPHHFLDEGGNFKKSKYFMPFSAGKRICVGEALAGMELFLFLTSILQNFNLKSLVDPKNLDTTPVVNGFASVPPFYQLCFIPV

CS(=O)(=O)OC[C@H](O)[C@@H](O)COS(C)(=O)=O [treosulfan, L‐threitol‐1,4‐bis‐methanesulfonate]
IC50 (CYP3A4): 1870 µM
Ki (CYP3A4): 1210 µM
inhibition of CYP3A4 using testosterone as the substrate (CYP3A4; 40 to 10 000 μM treosulfan, any pre-incubation condition): did not inhibit
Log P O:W [1]: −1.58
inhibition of CYP2C8 (CYP2C8): did not inhibit
AUC ([2]; day −4, patients): 1450 µg·h/mL
AUC ([2]; day −6, patients): 1420 µg·h/mL
half-life ([2]; day −4, patients): 1.93 h
half-life ([2]; day −6, patients): 1.86 h
administered dose excreted in urine ([2]; patients): About 40%
rate at which dose was excreted in urine ([2]; patients, CV% = 31.98%): 130.38 mL/min
inhibition of CYP2C9 (CYP2C9): did not inhibit
inhibition of CYP2B6 (CYP2B6): did not inhibit
inhibition of CYP1A2 (CYP1A2): did not inhibit
B:P (blood‐plasma ratio) [3]: 0.88
IC50 (CYP2C19): 972 µM
Ki (CYP2C19): 778 µM
GFR fraction, literature [4]: Estimated (literature[20]: 0.41 ± 0.22)
inhibition of CYP2D6 (CYP2D6): did not inhibit
Ki (P-gp): 1770 µM
IC50 (P-gp; human, in vitro cell test system (cell line not given), probe loperamide): > 1000 µM
